# Source: PubChem (Sanford-Burnham Center for Chemical Genomics)
# Sampled rows, rich in hits. Any-hit rate of the full collection: about 3%.
# SENP6 inh = SENP6 protease inhibitors, primary screen, biochemical, luminescence, uHTS; Sentrin-specific protease 6 (Homo sapiens), Q9GZR1; Recombinant SENP6 catalytic domain, aminoluciferin luminescence; inhibition, % at 10 µM; hit rate 1.8% among 330,000;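 active = inhibition above about 50% at the single tested dose, limit read from the data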;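 note: plate controls were DMSO wells with enzyme for no effect and DMSO wells lacking enzyme for full effect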
# SENP8 block-1 = SENP8 protease inhibitors, primary screen, biochemical, luminescence. Sentrin-specific protease 8 (Homo sapiens), Q96LD8. purified SENP8, Z-RLRGG-aminoluciferin cleavage. inhibition, % at 10 µM. hit rate 1.2% among 330,000; in the data active = inhibition above about 50%
# Target sequence (Q96LD8 whole entry, looked up): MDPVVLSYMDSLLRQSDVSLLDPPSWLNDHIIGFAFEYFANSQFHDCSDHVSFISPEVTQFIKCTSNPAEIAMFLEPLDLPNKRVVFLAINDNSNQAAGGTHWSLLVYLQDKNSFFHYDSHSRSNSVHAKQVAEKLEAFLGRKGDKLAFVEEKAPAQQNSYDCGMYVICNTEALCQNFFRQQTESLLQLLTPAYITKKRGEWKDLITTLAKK
# Apaf1 inhib = inhibitors of human Apaf-1 apoptosome, primary screen, biochemical, DEVD-Rh110 fluorescence, uHTS | reconstituted apoptosome caspase-3 activity | Apoptotic protease-activating factor 1 (Homo sapiens), O14727 | hit rate 0.71% among 330,000 | inhibition, % at 20 µM | AID 489030, 2010; active = inhibition of at least 40% at 20 µM;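 note: plate controls were DMSO wells for no effect and DEVD-CHO caspase inhibitor wells for full effect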
#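 System: Apoptosome proteins | Medium: Hepes pH 7.5 with detergent and BSA | Also added: Cytochrome c trigger plus (Z-DEVD)2-Rh110 caspase-3 substrate | Incubation: 30 min compound preincubation, 50 min activation, room temperature | Detection: Rhodamine 110 fluorescence at Ex 480/Em 540 nm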
# SENP7 block = SENP7 protease inhibitors, primary screen, biochemical, luminescence, uHTS. Sentrin-specific protease 7 (Homo sapiens), Q9BQF6. recombinant SENP7, Z-RLRGG-aminoluciferin luminescence, 40 min. inhibition, % at 5 µM. hit rate 1.5% among 330,000. AID 434973, 2010;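 active = inhibition above about 50% at the single test dose, limit read from the data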;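 note: plate controls were DMSO with enzyme for no effect and no enzyme buffer wells for full effect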
# Target sequence (Q9BQF6 706-1050 limits assumed): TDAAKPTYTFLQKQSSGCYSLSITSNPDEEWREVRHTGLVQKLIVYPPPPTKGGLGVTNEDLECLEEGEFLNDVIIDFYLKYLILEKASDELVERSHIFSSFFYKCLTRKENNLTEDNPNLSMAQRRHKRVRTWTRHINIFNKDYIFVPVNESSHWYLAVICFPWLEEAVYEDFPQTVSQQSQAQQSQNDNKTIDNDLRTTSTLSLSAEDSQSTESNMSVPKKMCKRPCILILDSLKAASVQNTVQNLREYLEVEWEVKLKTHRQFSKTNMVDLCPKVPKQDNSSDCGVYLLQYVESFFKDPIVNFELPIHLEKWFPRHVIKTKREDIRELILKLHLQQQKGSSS
# UBC13 inh = UBC13 polyubiquitin chain formation inhibitors, primary screen, biochemical, TR-FRET, uHTS; AID 485273, 2010; inhibition, % at 20 µM; hit rate 0.47% among 330,000; Ubiquitin-conjugating enzyme E2 N (Homo sapiens), P61088; in the data active = inhibition above about 45%, passing the limit was not always enough
# SENP8 block-2 = human SENP8 protease inhibitors, primary screen, biochemical, fluorescence, Nedd8 protein substrate, uHTS. Sentrin-specific protease 8 (Homo sapiens), Q96LD8. inhibition, % at 20 µM. AID 602440, 2012. recombinant SENP8. hit rate 0.64% among 360,000; in the data active = inhibition mostly above about 40%, no sharp cut-off; inactive = mostly below about 27%
# SENP8 conf = SENP8 protease inhibitors, retest, confirmation, biochemical, luminescence, single concentration; AID 488912, 2010; Recombinant SENP8, Z-RLRGG-aminoluciferin luminescence, 60 min; hit rate 40% among 6,200; inhibition, % at 12.5 µM; shares compounds with SENP7 block;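 active = mean inhibition across replicates above about 50%, limit read from the data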
# SENP6 confirm = SENP6 protease inhibitors, confirmation, biochemical, luminescence, single concentration. shares compounds with SENP7 block. recombinant SENP6, Z-RLRGG-aminoluciferin luminescence. inhibition, % at 12.5 µM. hit rate 58% among 6,200. AID 488915, 2010
# SENP7 confirm = SENP7 protease inhibitors, retest, confirmation, biochemical, luminescence, single concentration; shares compounds with SENP7 block; recombinant SENP7, Z-RLRGG-aminoluciferin luminescence, 40 min; inhibition, % at 12.5 µM; hit rate 69% among 6,200
# Casp3 select = caspase-3 protease inhibitors, confirmation, selectivity assay for SENP inhibitor project, biochemical, single concentration | shares compounds with SENP7 block | purified caspase-3, Z-DEVD-aminoluciferin luminescence, 60 min | inhibition, % at 12.5 µM | hit rate 60% among 6,200 | AID 488918, 2010;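 active = mean inhibition above about 50%, limit read from the data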;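 note: plate controls were enzyme with DMSO for no effect and wells without caspase-3 for full effect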
# Luc interf = counter-screen for SENP inhibitors: luminescence interference; shares compounds with SENP7 block; Pre-incubated SENP8/Z-RLRGG-aminoluciferin, luciferase luminescence interference; inhibition, % at 12.5 µM; hit rate 39% among 6,200;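 active = mean inhibition above about 50% when retested at one dose, limit read from the data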;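 note: plate controls were DMSO wells with completed reaction for no effect and substrate without enzyme for full effect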
# Active calls of the source: *; . = no result shown.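 Rule for the calls, unless noted: active = mean inhibition above about 50% in the one-dose retest (limit read from the data); inactive = the rest.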
SMILES,SENP6 inh,SENP8 block-1,Apaf1 inhib,SENP7 block,UBC13 inh,SENP8 block-2,SENP8 conf,SENP6 confirm,SENP7 confirm,Casp3 select,Luc interf
O=C(CCc1nc2ccccc2s1)NC1CCOC1=O (centres undefined),61*,2,-21,1,3,12,9,6,-8,2,0
Cc1ccc(C(=O)NCCc2ccccc2)cc1,53*,23,-3,54*,4,3,39,36,77*,79*,58*
c1ccc(-c2noc(-c3ccco3)n2)nc1,74*,42,-8,73*,1,1,65*,68*,92*,92*,70*
Cc1ccc(CNc2nc3ccccc3s2)s1,85*,76*,0,87*,6,22,73*,72*,92*,71*,34
CN(Cc1ccco1)C(=O)Cn1ncc2c([nH]c3ccccc32)c1=O,-1,2,-11,-1,3,-8,.,.,.,.,.
O=C1NC2(CCCC2)N=C1c1ccc(F)cc1,-3,-9,-2,0,-18,14,.,.,.,.,.
NC(=S)NN=C(c1ccc(Br)cc1)C1CC1,.,.,.,.,.,2,.,.,.,.,.
Cc1[nH]n(-c2ccccc2)c(=O)c1N=Nc1cccc(Cl)c1,-4,-3,18,-14,-28,22,.,.,.,.,.
COc1ccc(Cl)cc1N1C(=O)CN(Cc2cc(OC)c(OC)c(OC)c2)C1=S,11,0,11,3,8,25,.,.,.,.,.
O=C(Nc1cccc(O)c1)c1cccc(S(=O)(=O)N2CCCCCC2)c1,-11,-12,11,-4,3,1,.,.,.,.,.
CCn1cc(/C=C(\NC(=O)c2ccccc2F)C(=O)N2CCCC2)c2ccccc21,9,-10,6,-8,0,5,.,.,.,.,.
CCN(CC)c1ccc(C=Nc2ccccc2)c(O)c1,6,-4,5,4,0,2,.,.,.,.,.
O=Nc1[nH]c(=O)c(/C=C(\O)c2ccccc2)nc1NO,56*,44,16,58*,-4,26,68*,64*,86*,93*,70*
O=[N+]([O-])C1=CC=C2C(=NC3(CCCCC3)N2O)C1=NC1CCCCC1,-10,10,8,11,-55,26,.,.,.,.,.
Nc1[nH]n(-c2ccccc2)c(=O)c1N=Nc1ccccc1[N+](=O)[O-],-54,2,-1,61*,-32,11,19,16,9,7,-1
COc1cccc(C(=O)OCC(=O)c2ccc(Br)s2)c1,54*,25,13,40,1,4,53*,49,78*,36,21
CC(=O)Nc1ccc(NC(=O)CSc2nnc(NC(=O)c3ccc(Br)o3)s2)cc1,87*,70*,-10,48,-3,-86,17,14,14,49,2
Cc1nn2cc(-c3cccc(Cl)c3)cnc2c1Br,-17,26,-11,81*,2,13,9,11,38,33,1
N/C(=N\OC(=O)c1ccc2ccccc2c1)c1ccccc1Cl,73*,68*,9,78*,5,0,82*,81*,94*,71*,83*
O=C1C=C(Nc2ccccc2)C(=O)c2ccccc21,90*,80*,17,82*,-152,25,26,29,47,47,14
O=C(CSc1ccc(-c2nc3ccccc3[nH]2)cn1)Nc1ccc2c(c1)OCCO2,-21,-12,-13,-6,0,-113,.,.,.,.,.
CCNc1nc(-c2ccc(Cl)cc2)cs1,85*,72*,12,62*,-11,13,-21,71*,94*,60*,69*
Cc1cccnc1NC(=S)NC(=O)c1oc2ccccc2c1C,79*,18,5,8,0,-155,-6,-3,-6,4,5
Nc1cccc(CP(=O)(c2ccccc2)c2ccccc2)c1,-11,1,-1,1,-6,17,.,.,.,.,.
CN(C)CCC[C@@]1(c2ccc(F)cc2)OCc2cc(C#N)ccc21,4,-6,-14,5,13,6,.,.,.,.,.
SMILES,SENP6 inh,SENP8 block-1,Apaf1 inhib,SENP7 block,UBC13 inh,SENP8 block-2,SENP8 conf,SENP6 confirm,SENP7 confirm,Casp3 select,Luc interf
O=C(c1ccc(Br)o1)N1CCCc2ccccc21,26,2,-5,21,1,25,.,.,.,.,.
Cn1c(C(=O)O)cc2cc(Oc3ccccc3)ccc21,80*,64*,0,13,-12,-25,7,66*,82*,71*,72*
CC1CCCC(C)N1/N=C/c1ccccc1Br (centres undefined),-21,-14,0,-3,-2,22,.,.,.,.,.
C/C(=N/OC(=O)c1c(F)cccc1F)c1nccs1,83*,46,-2,80*,-1,17,74*,75*,97*,65*,82*
C[C@H](CO)N1C[C@H](C)[C@@H](CN(C)C(=O)c2ccc(N3CCN(C)CC3)cc2)OCc2cnnn2CCCC1=O,.,.,.,.,.,9,.,.,.,.,.
COc1ccccc1OCc1nnc(SCC(=O)Nc2nnc(C3CC3)s2)n1C,-22,2,4,7,1,12,.,.,.,.,.
Cc1cccc(/C=C/c2nc3ccccc3c(=O)[nH]2)c1,87*,75*,10,97*,8,-79,38,68*,39,79*,4
Cc1cc(/C=C2\SC(=S)N(Cc3ccco3)C2=O)c(C)n1-c1ccccc1,-4,-13,11,-9,-31,2,.,.,.,.,.
CC(C)c1ccc(CN2CCN(C(=O)CSc3nnnn3C3CC3)CC2)cc1,-17,-8,8,4,7,16,.,.,.,.,.
COCCN(C(=O)c1snc(C(N)=O)c1N)C(C(=O)NC1CCCCC1)c1ccc(OC)c(OC)c1 (centres undefined),19,-3,4,8,-10,-246,.,.,.,.,.
